Assay results published in PMC4518544 (Journal of medicinal chemistry, 2015).
Entries after “also recorded” stand apart in the source; their conditions may differ. Where two headings read alike, the source gives them in different places.

What was measured:
Grp94 [1] = conditions: read-out: Kd for Grp94; cited from earlier work
Grp94 [2] = target: T1, Grp94 (Canis lupus familiaris, UniProt P41148); assay: FP competition binding assay, Grp94; set-up: species or system Canine; conditions: for decrease in affinity for Grp94 of N3-substituted compounds: compared to the N9-series; for Hsp90α/Grp94: ratio of IC50 values, Table 4; for decrease in Grp94 activity on linker substitution: relative to S-linked 9g; for diminished potency for Grp94 on substitution of N3 with C: relative to 18a and 18c
T1 sequence (P41148 22-804): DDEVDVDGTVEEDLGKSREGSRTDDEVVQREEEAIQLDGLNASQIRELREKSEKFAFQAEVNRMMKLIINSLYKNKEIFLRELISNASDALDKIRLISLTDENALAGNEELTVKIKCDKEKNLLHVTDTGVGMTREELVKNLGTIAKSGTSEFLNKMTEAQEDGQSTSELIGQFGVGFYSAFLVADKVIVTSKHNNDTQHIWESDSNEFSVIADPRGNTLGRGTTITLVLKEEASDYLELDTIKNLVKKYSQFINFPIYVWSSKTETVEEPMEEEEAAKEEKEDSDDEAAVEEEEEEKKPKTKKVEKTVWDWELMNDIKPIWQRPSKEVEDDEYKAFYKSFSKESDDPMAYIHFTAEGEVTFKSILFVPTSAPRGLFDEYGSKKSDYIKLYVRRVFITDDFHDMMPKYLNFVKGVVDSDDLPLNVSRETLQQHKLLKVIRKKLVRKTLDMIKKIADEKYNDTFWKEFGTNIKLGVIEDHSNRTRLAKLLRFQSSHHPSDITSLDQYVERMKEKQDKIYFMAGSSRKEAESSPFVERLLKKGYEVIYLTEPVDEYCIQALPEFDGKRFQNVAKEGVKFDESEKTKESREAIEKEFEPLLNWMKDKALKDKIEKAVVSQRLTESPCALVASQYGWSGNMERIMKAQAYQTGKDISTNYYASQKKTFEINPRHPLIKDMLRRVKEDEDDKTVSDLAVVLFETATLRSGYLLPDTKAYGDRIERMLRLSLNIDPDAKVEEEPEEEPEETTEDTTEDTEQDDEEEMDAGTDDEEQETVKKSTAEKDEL

Hsp90α = Hsp90α (Homo sapiens, UniProt P07900); assay: FP competition binding assay, Hsp90α
Hsp90β = Hsp90β (Homo sapiens, UniProt P08238); assay: FP competition binding assay, Hsp90β
Chain of Hsp90β (P08238 whole entry): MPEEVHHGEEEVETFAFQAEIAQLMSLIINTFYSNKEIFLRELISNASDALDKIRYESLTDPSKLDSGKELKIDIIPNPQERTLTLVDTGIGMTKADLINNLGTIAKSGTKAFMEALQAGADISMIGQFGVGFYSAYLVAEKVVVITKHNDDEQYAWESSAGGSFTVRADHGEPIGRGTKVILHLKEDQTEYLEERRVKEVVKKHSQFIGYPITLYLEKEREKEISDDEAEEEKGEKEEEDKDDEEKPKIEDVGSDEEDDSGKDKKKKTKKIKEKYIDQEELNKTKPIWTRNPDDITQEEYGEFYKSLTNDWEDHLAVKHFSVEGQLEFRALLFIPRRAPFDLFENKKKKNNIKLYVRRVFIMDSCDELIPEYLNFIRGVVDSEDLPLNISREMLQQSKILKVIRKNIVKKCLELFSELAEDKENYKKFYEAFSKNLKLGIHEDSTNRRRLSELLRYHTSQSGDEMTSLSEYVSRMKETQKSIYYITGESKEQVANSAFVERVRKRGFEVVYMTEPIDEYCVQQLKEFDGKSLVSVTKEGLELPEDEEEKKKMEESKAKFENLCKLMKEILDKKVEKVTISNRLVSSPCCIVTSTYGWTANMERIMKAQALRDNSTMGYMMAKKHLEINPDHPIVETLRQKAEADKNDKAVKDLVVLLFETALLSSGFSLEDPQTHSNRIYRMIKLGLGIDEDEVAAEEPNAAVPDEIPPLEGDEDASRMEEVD

scanEDGE 97 kinase panel = assay: scanEDGE kinase competition binding panel; conditions: 10 μM
Summary of the method: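 Competition binding panel. Kinase, biotinylated-ligand streptavidin beads and test compound (from 40× DMSO stocks) were incubated 1 h at room temperature in binding buffer with 6 mM DTT. Beads were washed and eluted 30 min with 0.5 μM free ligand. Eluted kinase was measured by qPCR.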

[3] = test system: HER2-overexpressing SKBr3 cells; conditions: cited from earlier work
[4] = test system: TNFα production in cells stimulated by LPS; assay: TNFα ELISA, Raw264.7 cells stimulated with LPS; assay type: cell-based, mouse; conditions: Hsp90-mediated effect
HER2 = assay: Immunoblotting of HER2 in SKBr3 cells; assay type: cell-based
Summary of the method: (§1)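 SKBr3 cells were treated 24 h with DMSO or test compound and lysed in RIPA buffer (pH 7.4) with protease inhibitors. Protein was measured by BCA, and 5–50 μg was run on SDS–PAGE and transferred to nitrocellulose. Blots were probed for HER2 (1:500), Hsp70 (1:2500), cleaved PARP (1:2500) and β-actin (1:3000), then HRP secondary, ECL and film, with densitometry. Triplicate experiments.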

[5] = test system: IGF-II secretion by differentiated myoblasts; assay: C2C12 differentiation and IGF-II secretion assay; assay type: cell-based, mouse; conditions: 24 h treatment
Summary of the method: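 C2C12 mouse myoblasts kept in DMEM with 10% FBS. Differentiation was induced by switching to DMEM with 2% horse serum (36–48 h). After the switch, cells were treated 24 h. Medium was incubated overnight at 4 °C in anti-IGF-II-coated ELISA wells, then detected with biotinylated anti-IGF-II, HRP-streptavidin and TMB. Read at 450 nm and quantified against a recombinant IGF-II standard curve.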

TLR9 = TLR9 assay in transfected HEK 293T cells; assay type: cell-based; conditions: 24 h treatment
Summary of the method: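 HEK 293T cells were transfected with HA-tagged human TLR9 and split onto chamber slides 24 h later, then treated 24 h at varying concentrations. Cells were fixed (4% paraformaldehyde, 20 min), permeabilized (0.1% Triton X-100, 10 min) and blocked (3% BSA, 30 min). Staining used anti-HA (1:250, 1 h) or normal rabbit IgG, then Cy3 anti-rabbit (1:400), with DAPI mounting. Confocal imaging; fluorescence intensity was normalized to cell number.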

Hsp70 = assay: Immunoblotting of Hsp70 in SKBr3 cells; assay type: cell-based
Summary of the method: as §1

Aqueous solubility = assay type: physicochemical; conditions: water
[6] = test system: CpG induced TNF-α production; assay: TNFα ELISA, Raw264.7 cells stimulated with CpG; assay type: cell-based, mouse; conditions: 18 h treatment
SKBr3 cells = assay: CellTiter-Glo cell viability assay; assay type: cell-based; conditions: 100 μM, 72 h
Summary of the method: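 SKBr3 cells were grown in McCoy's 5A with 10% FBS at 37 °C under CO2, then treated 72 h with vehicle or test compound in quadruplicate wells. Viable cells were measured by CellTiter-Glo ATP luminescence. Points are means, n = 4.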

cleaved PARP = assay: Immunoblotting of cleaved PARP in SKBr3 cells; assay type: cell-based; conditions: 100 μM
Summary of the method: as §1

Grp94 [7] = target: T1, Grp94; conditions: cited from earlier work

5′-N-ethylcarboxamidoadenosine [NECA]
Kd (Grp94 [1]): 0.2 µM

C#CCCCn1cnc(N)c2nc(Sc3ccccc3Cl)nc1-2 [9a′, 8-(2-Chlorophenylthio)-3-(pent-4-ynyl)-3H-purin-6-amine]
IC50 (Grp94 [2]): 100 ± 10 µM | decrease in affinity for Grp94 of N3-substituted compounds (Grp94 [2]): 10–400 fold

C#CCCCn1cnc(N)c2nc(Sc3ccccc3OC)nc1-2 [9b′, 8-(2-Methoxyphenylthio)-3-(pent-4-ynyl)-3H-purin-6-amine]
IC50 (Grp94 [2]): > 100 µM

C#CCCCn1cnc(N)c2nc(Sc3ccccc3CO)nc1-2 [9c′, (2-(6-Amino-3-(pent-4-ynyl)-3H-purin-8-ylthio)phenyl)methanol]
IC50 (Grp94 [2]): > 100 µM

C#CCCCn1cnc(N)c2nc(Sc3ccccc3OC(F)(F)F)nc1-2 [9d′, 3-(Pent-4-ynyl)-8-(2-(trifluoromethoxy)phenylthio)-3H-purin-6-amine]
IC50 (Grp94 [2]): > 100 µM

C#CCCCn1cnc(N)c2nc(Sc3ccc(Cl)cc3Cl)nc1-2 [9g′, 8-(2,4-Dichlorophenylthio)-3-(pent-4-ynyl)-3H-purin-6-amine]
IC50 (Grp94 [2]): 2.37 ± 0.79 µM | decrease in affinity for Grp94 of N3-substituted compounds (Grp94 [2]): 10–400 fold | Hsp90α/Grp94 (Grp94 [2]): >210 µM

C#CCCCn1cnc(N)c2nc(Sc3ccc(OC)cc3OC)nc1-2 [9j′, 8-(2,4-Dimethoxyphenylthio)-3-(pent-4-ynyl)-3H-purin-6-amine]
IC50 (Grp94 [2]): > 100 µM

C#CCCCn1cnc(N)c2nc(Sc3cc(Cl)ccc3Cl)nc1-2 [9k′, 8-(2,5-Dichlorophenylthio)-3-(pent-4-ynyl)-3H-purin-6-amine]
IC50 (Grp94 [2]): 35.3 ± 5 µM | decrease in affinity for Grp94 of N3-substituted compounds (Grp94 [2]): 10–400 fold

C#CCCCn1cnc(N)c2nc(Sc3cc(C)ccc3C)nc1-2 [9l′, 8-(2,5-Dimethylphenylthio)-3-(pent-4-ynyl)-3H-purin-6-amine]
IC50 (Grp94 [2]): > 100 µM

C#CCCCn1cnc(N)c2nc(Sc3cc(C(F)(F)F)ccc3Cl)nc1-2 [9m′, 8-(2-Chloro-5-(trifluoromethyl)phenylthio)-3-(pent-4-ynyl)-3H-purin-6-amine]
IC50 (Grp94 [2]): > 100 µM | IC50 (Hsp90α): > 100 µM | IC50 (Hsp90β): > 100 µM

C#CCCCn1cnc(N)c2nc(Sc3cc(Cl)cc(Cl)c3)nc1-2 [9n′, 8-(3,5-Dichlorophenylthio)-3-(pent-4-ynyl)-3H-purin-6-amine]
decrease in affinity for Grp94 of N3-substituted compounds (Grp94 [2]): 10–400 fold | IC50 (Grp94 [2]; read-out: IC50 Grp94, FP competition, Cy3B-GM probe): 100 ± 8 µM | IC50 (Hsp90β; read-out: IC50 Hsp90β, FP competition, Cy3B-GM probe): > 100 µM

C#CCCCn1cnc(N)c2nc(Sc3cc(C)cc(C)c3)nc1-2 [9q′, 8-(3,5-Dimethylphenylthio)-3-(pent-4-ynyl)-3H-purin-6-amine]
IC50 (Grp94 [2]): > 100 µM

C#CCCCn1cnc(N)c2nc(Sc3cc(Cl)c(Cl)cc3Cl)nc1-2 [9v′, 3-(Pent-4-ynyl)-8-(2,4,5-trichlorophenylthio)-3H-purin-6-amine]
IC50 (Grp94 [2]): 2.08 µM | decrease in affinity for Grp94 of N3-substituted compounds (Grp94 [2]): 10–400 fold | Hsp90α/Grp94 (Grp94 [2]): >48 µM

C#CCCCn1cnc(N)c2nc(Sc3c(C)cc(C)cc3C)nc1-2 [9w′, 8-(Mesitylthio)-3-(pent-4-ynyl)-3H-purin-6-amine]
IC50 (Grp94 [2]): 20 ± 5 µM | decrease in affinity for Grp94 of N3-substituted compounds (Grp94 [2]): 10–400 fold | Hsp90α/Grp94 (Grp94 [2]): >5 µM

C#CCCCCn1c(Sc2cc(Cl)cc(Cl)c2)nc2c(N)ncnc21 [13b, 8-((3,5-Dichlorophenyl)thio)-9-(hex-5-yn-1-yl)-9H-purin-6-amine]
decrease in potency for Grp94 (Grp94 [2]; relative to 9n, chain length five to six carbons): approximately 3 fold

C#CCCCn1c(S(=O)(=O)c2ccc(Cl)cc2Cl)nc2c(N)ncnc21 [14b, 8-((2,4-Dichlorophenyl)sulfonyl)-9-(pent-4-yn-1-yl)-9H-purin-6-amine]
decrease in Grp94 activity on linker substitution (Grp94 [2]): ~ 40 fold

C#CCCCn1c(Oc2ccc(Cl)cc2Cl)nc2c(N)ncnc21 [14c, 8-(2,4-Dichlorophenoxy)-9-(pent-4-yn-1-yl)-9H-purin-6-amine]
decrease in Grp94 activity on linker substitution (Grp94 [2]): 4–6 fold

C#CCCCn1c(Cc2ccc(Cl)cc2Cl)nc2c(N)ncnc21 [14d, 8-(2,4-Dichlorobenzyl)-9-(pent-4-yn-1-yl)-9H-purin-6-amine]
decrease in Grp94 activity on linker substitution (Grp94 [2]): 4–6 fold

CC(C)NCCCn1c(Sc2cc(Cl)cc(Cl)c2)nc2c(N)ncnc21 [18c, 8-((3,5-Dichlorophenyl)thio)-9-(3-(isopropylamino)propyl)-9H-purin-6-amine]
interaction with kinase panel (scanEDGE 97 kinase panel): inert | selectivity for Grp94 over Hsp90α/β (Grp94 [2]): > 100 fold | growth of SKBr3 cells [3]: growth impairment | TNFα production in cells stimulated by LPS [4]: lack of activity | steady-state levels of HER2 kinase (HER2; HER2 overexpressing breast cancer cells, 24 h): reduced | IGF-II secretion by differentiated myoblasts [5]: dose-dependently inhibited | expression of TLR9 in the post-ER compartment (TLR9): dose-dependently inhibited | Hsp70 induction (Hsp70; 24 h): no Hsp70 induction; also recorded: did not modulate | solubility (Aqueous solubility): > 10000 µg/mL | CpG induced TNF-α production [6]: dose-dependently inhibited

CC(C)NCCCn1cnc(N)c2nc(Sc3cc(Cl)cc(Cl)c3)nc1-2 [18c′, 8-((3,5-Dichlorophenyl)thio)-3-(3-(isopropylamino)propyl)-3H-purin-6-amine]
decrease in affinity for Grp94 of N3-substituted compounds (Grp94 [2]): 10–400 fold | Hsp90α/Grp94 (Grp94 [2]): >39 µM

CC(C)NCCCn1c(Sc2ccc(Cl)cc2Cl)nc2c(N)nccc21 [18d, 2-((2,4-Dichlorophenyl)thio)-1-(3-(isopropylamino)propyl)-1H-imidazo[4,5-c]pyridin-4-amine]
diminished potency for Grp94 on substitution of N3 with C (Grp94 [2]): 5–8 fold

CC(C)NCCCn1c(Sc2cc(Cl)cc(Cl)c2)nc2c(N)nccc21 [18e, 2-((3,5-Dichlorophenyl)thio)-1-(3-(isopropylamino)propyl)-1H-imidazo[4,5-c]pyridin-4-amine]
diminished potency for Grp94 on substitution of N3 with C (Grp94 [2]): 5–8 fold

CC(C)NCCCn1c(Sc2cc3c(cc2N(C)C)OCO3)nc2c(N)ncnc21 [18g]
loss of affinity for Grp94 compared to PU-H71 (5) (Grp94 [2]): 10 fold | lower affinity for Grp94 compared to Hsp90α (Grp94 [2]): ~ 3 fold

COC(=O)c1c(O)cc(O)c(Cl)c1CCc1nccn1Cc1ccccc1 [compound 3]
cell viability (SKBr3 cells): cellular toxicity | antiproliferative effects against SKBr3 cells [3]: lacked antiproliferative effects | PARP cleavage (cleaved PARP): minor PARP cleavage | HER2 level (HER2; SKBr3 cells, 100 μM): possibly a slight reduction in HER2 | effect in SKBr3 cells (HER2; up to 10 μM): no effect | Hsp70 induction (Hsp70; 100 μM): Hsp70 induction

C#CCCCn1cnc(N)c2nc(Sc3ccc(C)cc3C)nc1-2 [compound 4, 8-(2,4-Dimethylphenylthio)-3-(pent-4-ynyl)-3H-purin-6-amine]
IC50 (Hsp90α): > 250 µM

CN(C)c1cc2c(cc1Sc1nc3c(N)nccc3n1CCNCC(C)(C)C)OCO2 [compound 22]
lower affinity for Grp94 than for Hsp90α or Hsp90β (Grp94 [7]): ~ 6 fold
